The results in this text go back to ChEMBL document CHEMBL1122216, “2-(Aminomethyl)phenols, a new class of saluretic agents. 6. Effects of N,O-spiroannulation and subsequent quaternization” (1983).

Assay [1] concerns Rattus norvegicus. Briefly: Antihypertensive activity after po administration of 40 mg/kg dose in spontaneously hypertensive(SH) rats; score is for average value of four animals. Format: functional. The essentials: (§1)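 Spontaneously hypertensive rats were scored by the maximum fall in blood pressure: 0, <20 mm; 1, <30 mm; 2, <40 mm; 3, >40 mm Hg.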
The subject of assay [2] is Rattus norvegicus. Briefly: Antihypertensive activity after administration of 20 mg/kg dose in spontaneously hypertensive(SH) rats; score is for average value of four animals. Format: functional. In a few lines:
as §1

The test system of assay [3] is Rattus norvegicus. Kind of assay: Saluretic property after administration in rats. In kind it is functional. The essentials: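 Rats were housed three per cage, with three cages per dose. Sodium excreted over the first 5 h was scored from the geometric mean: 0, <2 mequiv; ±, >2; 1, <8; 2, <15; 3, <25; 4, <35; 5, <45; 6, <55 mequiv.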
Assay [4] concerns Canis familiaris. Briefly: Saluretic property in an anesthetized dog after 5 mg/kg administration. In kind it is functional, Canis lupus familiaris.
Assay [5] concerns Rattus norvegicus. Kind of assay: Antihypertensive activity after intraperitoneal administration of 20 mg/kg dose in spontaneously hypertensive(SH) rats; score is for average value of two animals. In kind it is functional. In a few lines:
as §1

Assay [6] concerns Rattus norvegicus. Briefly: Antihypertensive activity after oral administration of 5 mg/kg dose in spontaneously hypertensive(SH) rats. In kind it is functional. The essentials:
as §1

Assay [7] has as its system Rattus norvegicus. Kind of assay: Antihypertensive activity after oral administration of 20 mg/kg dose in spontaneously hypertensive(SH) rats. Format: functional. In a few lines: as §1
For assay [8], the system named is Canis familiaris. Kind of assay: Saluretic property in a anesthetized dog after 5 mg/kg oral administration. Format: functional, Canis lupus familiaris.
The test system of assay [9] is Rattus norvegicus. Briefly: Antihypertensive activity after intraperitoneal administration of 20 mg/kg dose in spontaneously hypertensive(SH) rats. In kind it is functional. The essentials: as §1
Assay [10] deals with Rattus norvegicus. Briefly: Antihypertensive activity after po administration of 5 mg/kg dose in spontaneously hypertensive(SH) rats; score is for average value of two animals. Format: functional. In a few lines:
as §1

In assay [11] the test system is Canis familiaris. Briefly: Saluretic property in an average of two anesthetized dog after 5 mg/kg po administration. Format: functional, Canis lupus familiaris.
In assay [12] the test system is Rattus norvegicus. Kind of assay: Antihypertensive activity after administration of 5 mg/kg dose in spontaneously hypertensive(SH) rats; score is for average value of four animals. In kind it is functional. The essentials:
as §1

Assay [13] has as its system Rattus norvegicus. Kind of assay: Antihypertensive activity after po administration of 20 mg/kg dose in spontaneously hypertensive(SH) rats; score is for average value of six animals. Format: functional. The essentials: as §1
Assay [14] concerns Rattus norvegicus. Briefly: Antihypertensive activity after administration of 20 mg/kg dose in spontaneously hypertensive(SH) rats; score is for average value of two animals. Format: functional. In a few lines:
as §1

Assay [15] relates to Rattus norvegicus. Briefly: Antihypertensive activity after po administration of 5 mg/kg dose in spontaneously hypertensive(SH) rats; Score is for average value of two animals. In kind it is functional. In a few lines:
as §1

The test system of assay [16] is Rattus norvegicus. Kind of assay: Antihypertensive activity after po administration of 20 mg/kg dose in spontaneously hypertensive(SH) rats; Score is for average value of two animals. In kind it is functional. In a few lines: as §1
The test system of assay [17] is Rattus norvegicus. Briefly: Antihypertensive activity after po administration of 0.08 mg/kg dose in spontaneously hypertensive(SH) rats; score is for average value of four animals. In kind it is functional. The essentials: as §1
Assay [18] concerns Rattus norvegicus. Kind of assay: Antihypertensive activity after po administration of 0.31 mg/kg dose in spontaneously hypertensive(SH) rats; score is for average value of four animals. Format: functional. In a few lines: as §1
Assay [19] relates to Canis familiaris. Kind of assay: Saluretic property in an anesthetized dog after 5 mg/kg po administration; score is for average of two animals. Format: functional, Canis lupus familiaris.
Assay [20] relates to Rattus norvegicus. Kind of assay: Antihypertensive activity after oral administration of 0.31 mg/kg dose in spontaneously hypertensive(SH) rats. In kind it is functional. In a few lines:
as §1

Assay [21] concerns Rattus norvegicus. Briefly: Antihypertensive activity after po administration of 40 mg/kg dose in spontaneously hypertensive(SH) rats; score is for average value of two animals. Format: functional. The essentials:
as §1

The test system of assay [22] is Rattus norvegicus. Briefly: Antihypertensive activity after po administration of 5 mg/kg dose in spontaneously hypertensive(SH) rats; Score is for average value of six animals. In kind it is functional. In a few lines:
as §1

Assay [23] concerns Rattus norvegicus. Kind of assay: Antihypertensive activity after po administration of 0.08 mg/kg dose in spontaneously hypertensive(SH) rats; Score is for average value of six animals. In kind it is functional. In a few lines: as §1
The subject of assay [24] is Rattus norvegicus. Kind of assay: Antihypertensive activity after po administration of 0.31 mg/kg dose in spontaneously hypertensive(SH) rats; Score is for average value of six animals. In kind it is functional. In a few lines: as §1
For assay [25], the system named is Rattus norvegicus. Kind of assay: Antihypertensive activity after po administration of 1.25 mg/kg dose in spontaneously hypertensive(SH) rats; Score is for average value of six animals. In kind it is functional. The essentials: as §1

SMILES strings stand for the structures.

For the compound `CC(C)(C)c1cc(I)c2c(c1)CNC1(CCCCC1)O2`, the Antihypertensive score in the assay on Rattus norvegicus [1] was determined as 1; with Rattus norvegicus [2] it was 0. The Saluretic score with Rattus norvegicus [3] and with Canis familiaris [4] was 5 in each case.

The compound `CC(C)(C)c1cc(Cl)c2c(c1)CNC1(CCCCC1)O2` came in with an Antihypertensive score in the assay on Rattus norvegicus [5] of 0. The figures for the Saluretic score in the assay on Rattus norvegicus [3] and with Canis familiaris [4] were 3 and 5, respectively.

With `CN1CCC2(CC1)NCc1cc(C(C)(C)C)cc(Cl)c1O2`, the Antihypertensive score with Rattus norvegicus [2] is 0. In addition, the Saluretic score in the assay with Rattus norvegicus [3] is listed as 3; in the assay with Canis familiaris [4], 5.

With `CC(C)(C)c1cc(I)c2c(c1)CNC1(CCC3(CC1)NCc1cc(C(C)(C)C)cc(I)c1O3)O2` (stereo unspecified), the values for the Antihypertensive score with Rattus norvegicus [6] and in the assay on Rattus norvegicus [7] were 0 and 2, respectively. The compound also registered a Saluretic score in the assay on Rattus norvegicus [3] of 2.

In the case of `CC(C)(C)c1cc(I)c2c(c1)C[N+](C)(C)C1(CCC(C(C)(C)C)CC1)O2.[I-]` (stereo unspecified), the Saluretic score with Canis familiaris [8] and in the assay with Rattus norvegicus [3] was 0 each time. Besides, the Antihypertensive score with Rattus norvegicus [9] was 2; with Rattus norvegicus [7], 0.

For `CC(C)(C)c1cc(I)c2c(c1)C[N+](C)(C)CO2.[I-]`, the Antihypertensive score is given as 0 with Rattus norvegicus [10] and 2 in the assay with Rattus norvegicus [5]. In addition, in the assay with Rattus norvegicus [3], the Saluretic score is reported as 0.

In the case of `CC(C)(C)c1cc(I)c2c(c1)CNC1(CCCCCCCCCCC1)O2`, the Saluretic score with Canis familiaris [11] was 2; with Rattus norvegicus [3], 4. Further, the Antihypertensive score with Rattus norvegicus [12] was found to be 0; in the assay with Rattus norvegicus [2], 1.

For `CC(C)(C)c1cc(I)c2c(c1)CNC1(CCN(CCc3ccccc3)CC1)O2`, the figures for the Antihypertensive score in the assay with Rattus norvegicus [12] and in the assay on Rattus norvegicus [13] were 0 and 1, respectively. In addition, the Saluretic score amounted to 4 in the assay on Rattus norvegicus [3] and 5 in the assay on Canis familiaris [4].

Regarding `CC(C)(C)c1cc(I)c2c(c1)CNC1(O2)C2CC3C(C2)C31` (stereo unspecified), the Antihypertensive score with Rattus norvegicus [12] was 1; with Rattus norvegicus [13], 2. Further, the Saluretic score in the assay with Rattus norvegicus [3] and with Canis familiaris [4] was 5 throughout.

For the compound `CC(C)(C)c1cc(I)c2c(c1)C[N+](C)(C)C1(CCNCC1)O2.[Cl-]`, the Antihypertensive score in the assay on Rattus norvegicus [5] and in the assay on Rattus norvegicus [14] was 0 in each case. Besides, the Saluretic score in the assay on Rattus norvegicus [3] and with Canis familiaris [4] was 0 throughout.

In the case of `CC1(C)CC(C)(C)CC2(C1)NCc1cc(C(C)(C)C)cc(I)c1O2`, the Antihypertensive score came out at 0 with Rattus norvegicus [10] and 1 in the assay with Rattus norvegicus [2]. In the assay with Rattus norvegicus [3], this compound showed a Saluretic score of 4.

Turning to `CC(=O)N1CCC2(CC1)Oc1c(I)cc(C(C)(C)C)cc1C[N+]2(C)C.[I-]`, the Antihypertensive score in the assay with Rattus norvegicus [15] was found to be 0; with Rattus norvegicus [16] it was 2. The Saluretic score with Rattus norvegicus [3] and with Canis familiaris [4] was 0 in each case.

As to `CC(C)(C)c1cc(I)c2c(c1)C[N+](C)(C)C1(CCCCC1)O2.[I-]`, the Antihypertensive score came out at 2 in the assay on Rattus norvegicus [12], 0 in the assay with Rattus norvegicus [17] and 2 in the assay with Rattus norvegicus [18]. For the same compound, the Saluretic score with Rattus norvegicus [3] and with Canis familiaris [4] was 0 throughout.

In the assay with Rattus norvegicus [9], `CC(C)(C)c1cc(I)c2c(c1)CN(CN1COc3c(I)cc(C(C)(C)C)cc3C1)CO2` displayed an Antihypertensive score of 0.

Consider `CC(C)(C)c1cc(I)c2c(c1)C[N+](C)(C)C1(CCCC1)O2.[I-]`, for which the Antihypertensive score in the assay with Rattus norvegicus [5] was 3; in the assay with Rattus norvegicus [14] it was 0.

Compound `CC1CCC2(CC1)Oc1c(I)cc(C(C)(C)C)cc1C[N+]2(C)C.[I-]` (stereo unspecified) registered an Antihypertensive score in the assay with Rattus norvegicus [14] of 0.

For the compound `CC(C)(C)c1cc(I)c2c(c1)CNC1(CCSCC1)O2`, the Saluretic score in the assay on Canis familiaris [19] was 2; with Rattus norvegicus [3] it was 4. Besides, the Antihypertensive score in the assay with Rattus norvegicus [10] was determined as 0; with Rattus norvegicus [14] it was 2.

For `CC(C)(C)c1cc(I)c2c(c1)C[N+](C)(C)C(C)(C)O2.[I-]`, the Antihypertensive score in the assay on Rattus norvegicus [5] turned out to be 0.

`CC(C)(C)c1cc(I)c2c(c1)CNC1(CCC(C(=O)O)CC1)O2` (stereo unspecified): the Antihypertensive score with Rattus norvegicus [12] and in the assay with Rattus norvegicus [14] was 2 in each case. In addition, the figures for the Saluretic score with Rattus norvegicus [3] and in the assay on Canis familiaris [4] were 4 and 5, respectively.

For the compound `CC(C)(C)c1cc(Cl)c2c(c1)C[N+](C)(C)C1(CCCCC1)O2.[I-]`, the Antihypertensive score with Rattus norvegicus [5] stood at 0.5; with Rattus norvegicus [14], 0. This compound came in with a Saluretic score with Rattus norvegicus [3] of 0.

On to `CN1CCC2(CC1)NCc1cc(C(C)(C)C)cc(I)c1O2`, for which the values for the Antihypertensive score with Rattus norvegicus [5] and in the assay with Rattus norvegicus [2] were 2 and 1, respectively. Further, the Saluretic score in the assay with Rattus norvegicus [3] was found to be 4; in the assay with Canis familiaris [4], 5.

In the case of `CC(C)(C)c1cc(I)c2c(c1)CNC1(O2)C2CC3CC(C2)CC1C3` (stereo unspecified), the values for the Antihypertensive score with Rattus norvegicus [12] and with Rattus norvegicus [14] were 0 and 2, respectively. Also, the Saluretic score stood at 3 in the assay on Rattus norvegicus [3] and 0 in the assay on Canis familiaris [4].

In the assay with Rattus norvegicus [5], `CC(=O)N1CCC2(CC1)NCc1cc(C(C)(C)C)cc(I)c1O2` came in with an Antihypertensive score of 0. The same compound yielded a Saluretic score in the assay with Canis familiaris [4] of 4.

Regarding `CC(=O)Oc1cc(C(C)(C)C)cc2c1OC1(CCCCC1)[N+](C)(C)C2.[I-]`, the Saluretic score in the assay on Canis familiaris [8] and in the assay on Rattus norvegicus [3] was 0 in each case. The Antihypertensive score in the assay on Rattus norvegicus [20] was 1; in the assay on Rattus norvegicus [6], 2.

Regarding `CC(C)(C)c1cc(Cl)c(O)c(CN)c1.Cl`, the Antihypertensive score is listed as 2 in the assay on Rattus norvegicus [21] and 0 in the assay on Rattus norvegicus [14]. Also, the Saluretic score in the assay on Rattus norvegicus [3] was 6; in the assay with Canis familiaris [4], 4.

As for `CC(C)(C)c1cc(I)c(O)c(CN)c1.Cl`, the Antihypertensive score is listed as 3 in the assay on Rattus norvegicus [22], 0 in the assay with Rattus norvegicus [23], 1 in the assay on Rattus norvegicus [24] and 2 in the assay with Rattus norvegicus [25]. The Saluretic score with Rattus norvegicus [3] and with Canis familiaris [4] was 6 in each case.

As to `CC(C)(C)c1cc(I)c2c(c1)CNC1(CCC(C(C)(C)C)CC1)O2` (stereo unspecified), the Saluretic score with Canis familiaris [8] was 5; with Rattus norvegicus [3], 4. The Antihypertensive score in the assay with Rattus norvegicus [9] amounted to 0.
